Test results taken from ChEMBL document CHEMBL4007449, “Novel multi-substituted benzyl acridone derivatives as survivin inhibitors for hepatocellular carcinoma treatment” (Eur J Med Chem, 2017).
Calls of active or inactive are those of the source. The calls are words filed in the database; no cut-off is given here.

Assays:
Mus musculus [1] = assay: Toxicity in nude mouse ectopically xenografted with human HepG2 cells assessed as effect on normal growth at 0.33 to 3 mg/kg, ip administered once in 2 days measured up to 30 days post dose; format: organism-based; conditions: in vivo
Method in brief: (§1)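 HepG2 cells implanted subcutaneously in the flanks of nude mice, randomised into groups of 5: blank, 5-FU (25 mg/kg) and test compound hydrochloride at 0.33 or 3 mg/kg, given i.p. once every 2 days. Tumour volume and body weight recorded every 2 days. Mice euthanised on day 30; tumours, liver and spleen weighed and organ indices calculated; tumour growth inhibition derived.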

Mus musculus [2] = assay: Toxicity in nude mouse ectopically xenografted with human HepG2 cells assessed as liver weight index at 0.33 mg/kg, ip administered once in 2 days measured after 30 days (reference value: 0.0009 to 0.0187); format: organism-based; conditions: in vivo, 720 h; method in brief: as §1
Mus musculus [3] = assay: Toxicity in nude mouse ectopically xenografted with human HepG2 cells assessed as liver weight at 3 mg/kg, ip administered once in 2 days measured after 30 days (reference value: 0.069 to 0.434 g); format: organism-based; conditions: in vivo, 720 h; method in brief: as §1
Mus musculus [4] = assay: Toxicity in nude mouse ectopically xenografted with human HepG2 cells assessed as spleen weight at 3 mg/kg, ip administered once in 2 days measured after 30 days (reference value: 0.071 to 0.248 g); format: organism-based; conditions: in vivo, 720 h; method in brief: as §1
Mus musculus [5] = assay: Toxicity in nude mouse ectopically xenografted with human HepG2 cells assessed as liver weight index at 3 mg/kg, ip administered once in 2 days measured after 30 days (reference value: 0.0009 to 0.0187); format: organism-based; conditions: in vivo, 720 h; method in brief: as §1
Mus musculus [6] = assay: Toxicity in nude mouse ectopically xenografted with human HepG2 cells assessed as liver weight at 0.33 mg/kg, ip administered once in 2 days measured after 30 days (reference value: 0.069 to 0.434 g); format: organism-based; conditions: in vivo, 720 h; method in brief: as §1
Mus musculus [7] = assay: Toxicity in nude mouse ectopically xenografted with human HepG2 cells assessed as body weight loss at 0.33 to 3 mg/kg, ip administered once in 2 days measured up to 30 days post dose; format: organism-based; conditions: in vivo; method in brief: as §1
HepG2 [8] = assay: Antitumor activity against human HepG2 cells ectopically xenografted in nude mouse assessed as tumor growth inhibition at 3 mg/kg, ip administered once in 2 days measured after 30 days relative to control; format: functional; conditions: read-out: TGI; method in brief: as §1
Mus musculus [9] = assay: Toxicity in nude mouse ectopically xenografted with human HepG2 cells assessed as spleen weight at 0.33 mg/kg, ip administered once in 2 days measured after 30 days (reference value: 0.071 to 0.248 g); format: organism-based; conditions: in vivo, 720 h; method in brief: as §1
Mus musculus [10] = assay: Toxicity in ip dosed nude mouse ectopically xenografted with human HepG2 cells assessed as increase in spleen weight administered once in 2 days measured after 30 days; format: organism-based; conditions: in vivo, 720 h; method in brief: as §1
Mus musculus [11] = assay: Toxicity in nude mouse ectopically xenografted with human HepG2 cells assessed as spleen weight index at 0.33 mg/kg, ip administered once in 2 days measured after 30 days (reference value: 0.002 to 0.0106); format: organism-based; conditions: in vivo, 720 h; method in brief: as §1
Mus musculus [12] = assay: Toxicity in nude mouse ectopically xenografted with human HepG2 cells assessed as effect on normal behavior at 0.33 to 3 mg/kg, ip administered once in 2 days measured up to 30 days post dose; format: organism-based; conditions: in vivo; method in brief: as §1
Mus musculus [13] = assay: Toxicity in nude mouse ectopically xenografted with human HepG2 cells assessed as spleen weight index at 3 mg/kg, ip administered once in 2 days measured after 30 days (reference value: 0.002 to 0.0106); format: organism-based; conditions: in vivo, 720 h; method in brief: as §1
Mus musculus [14] = assay: Toxicity in nude mouse ectopically xenografted with human HepG2 cells assessed as spleen weight index at 25 mg/kg, ip administered once in 2 days measured after 30 days (reference value: 0.002 to 0.0106); format: organism-based; conditions: in vivo, 720 h
Mus musculus [15] = assay: Toxicity in nude mouse ectopically xenografted with human HepG2 cells assessed as body weight loss at 25 mg/kg, ip administered once in 2 days measured after 10 days relative to control; format: organism-based; conditions: in vivo, 240 h
Mus musculus [16] = assay: Toxicity in nude mouse ectopically xenografted with human HepG2 cells assessed as spleen weight at 25 mg/kg, ip administered once in 2 days measured after 30 days (reference value: 0.071 to 0.248 g); format: organism-based; conditions: in vivo, 720 h
Mus musculus [17] = assay: Toxicity in nude mouse ectopically xenografted with human HepG2 cells assessed as liver weight index at 25 mg/kg, ip administered once in 2 days measured after 30 days (reference value: 0.0009 to 0.0187); format: organism-based; conditions: in vivo, 720 h
HepG2 [18] = assay: Antitumor activity against human HepG2 cells ectopically xenografted in nude mouse assessed as tumor growth inhibition at 25 mg/kg, ip administered once in 2 days measured after 30 days relative to control; format: functional; conditions: read-out: TGI
Mus musculus [19] = assay: Toxicity in nude mouse ectopically xenografted with human HepG2 cells assessed as liver weight at 25 mg/kg, ip administered once in 2 days measured after 30 days (reference value: 0.069 to 0.434 g); format: organism-based; conditions: in vivo, 720 h
[20] = Selectivity index, ratio of IC50 for human QGY7701 cells to IC50 for human HepG2 cells; format: functional
Method in brief: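 Ratio built from MTT IC50 values: QGY-7701 and HepG2 cells in DMEM/10% FBS, seeded at 6 × 10^3 cells/well, attached 12 h, treated 48 h at final 0.1–50 µM, MTT 4 h, DMSO solubilisation, absorbance at 490 nm.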

[21] = Antiproliferative activity against human QGY7701 cells after 48 hrs by MTT assay; format: cell-based; conditions: QGY7701, 48 h
Method in brief: (§2)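 Cells grown in DMEM with 10% FBS at 37 °C, 5% CO2; seeded at 6 × 10^3 cells/well, allowed to attach 12 h, then exposed to compound at final 50, 25, 10, 1 and 0.1 µM for 48 h. MTT (5 mg/mL) added for 4 h, formazan dissolved in DMSO, absorbance read at 490 nm; IC50 taken from the resulting curve.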

HepG2 [22] = assay: Antiproliferative activity against human HepG2 cells after 48 hrs by MTT assay; format: functional, cell-based; conditions: HepG2, 48 h; method in brief: as §2
MCF7 = assay: Antiproliferative activity against human MCF7 cells after 48 hrs by MTT assay; format: functional, cell-based; conditions: MCF7, 48 h; method in brief: as §2
HepG2 [23] = assay: Upregulation of cleaved PARP expression in human HepG2 cells up to 10 uM after 24 hrs by Western blot method; format: functional, cell-based
Method in brief: (§3)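 HepG2 cells in 6 cm dishes exposed to a range of concentrations (1–10 µM) for 24 h. Lysate protein measured by BCA, run on 12% SDS-PAGE and transferred to PVDF. Membrane blocked in 5% milk for 1 h, primary antibody overnight at 4 °C, bands imaged after antibody hybridisation.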

Homo sapiens = species on record: Homo sapiens; assay: Inhibition of recombinant human topoisomerase-2-mediated decatenation at 50 uM using kinetoplast DNA as substrate after 30 mins agarose gel electrophoresis method relative to control
Method in brief: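 Human Topo II decatenation run by a contract laboratory. Compound or 50% DMSO combined with reaction mix and diluted enzyme, incubated 35 ± 2 °C for 30 min, then stop buffer added. Products separated on 1% agarose, stained 10 min with 2.3 µg/ml ethidium bromide, destained 20 min, bands quantified densitometrically. Doxorubicin at 1 and 10 µM as positive controls, no-compound negative control; run in duplicate.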

Bos taurus = species on record: Bos taurus; assay: Binding affinity to calf thymus DNA at 40 uM after 5 mins by UV absorbance spectrophotometric method; conditions: in the assay text read “fluorescence spectroscopic method” for “UV absorbance spectrophotometric method”
Method in brief: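 Fluorescence emission titration on a spectrofluorometer in 5 mM Tris, 50 mM NaCl, pH 7.2. Compound fixed at 40 µM final; ct DNA added at 0, 8, 16, 24, 32, 40, 60, 80 and 120 µM final. DNA concentration set by UV using ε260 = 6600 M-1 cm-1. Excitation 280 nm; 5 min incubation before reading.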

HepG2 [24] = assay: Upregulation of cleaved caspase-7 expression in human HepG2 cells at 10 uM after 24 hrs by Western blot method; format: functional, cell-based; method in brief: as §3
[25] = molecular target: T1, DNA topoisomerase 1 (Homo sapiens) (UniProt P11387); assay: Inhibition of recombinant human topoisomerase-1-mediated relaxation of pBR322 DNA substrate after 30 mins agarose gel electrophoresis method
T1 sequence (whole entry): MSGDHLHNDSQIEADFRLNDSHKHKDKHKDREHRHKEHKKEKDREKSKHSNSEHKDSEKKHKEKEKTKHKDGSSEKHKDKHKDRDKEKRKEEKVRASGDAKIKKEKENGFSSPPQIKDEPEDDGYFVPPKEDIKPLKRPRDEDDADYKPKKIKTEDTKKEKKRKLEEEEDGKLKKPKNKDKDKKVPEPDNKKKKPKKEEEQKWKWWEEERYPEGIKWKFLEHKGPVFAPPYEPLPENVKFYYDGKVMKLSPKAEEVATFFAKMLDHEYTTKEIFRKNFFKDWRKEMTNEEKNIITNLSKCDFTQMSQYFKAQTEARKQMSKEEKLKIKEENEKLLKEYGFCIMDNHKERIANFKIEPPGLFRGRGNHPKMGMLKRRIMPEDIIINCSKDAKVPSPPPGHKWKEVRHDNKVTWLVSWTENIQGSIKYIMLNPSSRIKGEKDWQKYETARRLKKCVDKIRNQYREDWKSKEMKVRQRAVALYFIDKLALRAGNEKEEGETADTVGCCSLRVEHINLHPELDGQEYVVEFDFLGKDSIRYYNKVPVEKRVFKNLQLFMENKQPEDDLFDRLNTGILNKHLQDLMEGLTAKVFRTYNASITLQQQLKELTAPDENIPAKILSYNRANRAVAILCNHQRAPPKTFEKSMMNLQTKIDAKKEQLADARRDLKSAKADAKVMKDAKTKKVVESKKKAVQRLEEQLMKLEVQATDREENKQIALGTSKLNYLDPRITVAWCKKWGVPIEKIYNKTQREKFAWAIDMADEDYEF

[26] = molecular target: Baculoviral IAP repeat-containing protein 5 (Homo sapiens) (UniProt O15392); assay: Binding affinity to survivin (unknown origin) after 20 mins by spectrofluorimetric titration method
Sequence of Baculoviral IAP repeat-containing protein 5 (Homo sapiens) (O15392 whole entry): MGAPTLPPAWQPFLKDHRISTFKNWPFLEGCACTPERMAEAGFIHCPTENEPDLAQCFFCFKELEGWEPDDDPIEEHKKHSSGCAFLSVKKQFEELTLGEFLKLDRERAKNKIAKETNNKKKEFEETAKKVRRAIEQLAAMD
Method in brief: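 Intrinsic fluorescence titration of purified survivin (0.3 µM) in 10 mM PBS, pH 7.4, at 37 °C. Compound added to final 0–1.6 µM; 20 min incubation before recording emission spectra with excitation at 280 nm. Spectra compared with and without survivin.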

HepG2 [27] = assay: Downregulation of Bcl2 expression in human HepG2 cells at 10 uM after 24 hrs by Western blot method; format: functional, cell-based; method in brief: as §3
HepG2 [28] = assay: Downregulation of survivin expression in human HepG2 cells after 24 hrs by Western blot method; format: functional, cell-based; method in brief: as §3

COc1ccc(CNc2ccc(C(=O)NCCCN(C)C)c3[nH]c4c([N+](=O)[O-])cccc4c(=O)c23)cc1.Cl
Activity (Mus musculus [1]): Non-Toxic
Activity index (Mus musculus [2]): 0.0016 to 0.0217
Activity (Mus musculus [3]): 0.032 to 0.421 g
Activity (Mus musculus [4]): 0.084 to 0.344 g
Activity index (Mus musculus [5]): 0.0025 to 0.0198
Activity (Mus musculus [6]): 0.04 to 0.441 g
Activity (Mus musculus [7]): Non-Toxic
inhibition in vivo at 3 mg/kg (HepG2 [8]): 54%
Activity (Mus musculus [9]): 0.044 to 0.231 g
Activity (Mus musculus [10]): Dose-dependent effect
Activity index (Mus musculus [11]): 0.0016 to 0.0113
Activity (Mus musculus [12]): Non-Toxic
Activity index (Mus musculus [13]): 0.0042 to 0.0162

O=c1[nH]cc(F)c(=O)[nH]1 [FLUOROURACIL]
Activity index (Mus musculus [14]): 0.005 to 0.0144
Activity (Mus musculus [15]): 30%
Activity (Mus musculus [16]): 0.091 to 0.26 g
Activity index (Mus musculus [17]): 0.0034 to 0.0231
inhibition in vivo at 25 mg/kg (HepG2 [18]): 64%
Activity (Mus musculus [19]): 0.062 to 0.419 g

COc1ccc(CNc2ccc(C(=O)NCCCN(C)C)c3[nH]c4c([N+](=O)[O-])cccc4c(=O)c23)cc1 [listing 1 of 2 here]
Ratio IC50 [20]: 11
IC50 [21]: 40.7 µM
IC50 (HepG2 [22]): 3.56 µM
IC50 (MCF7): 4.4 µM

COc1ccc(CNc2ccc(C(=O)NCCCN(C)C)c3[nH]c4c([N+](=O)[O-])cccc4c(=O)c23)cc1 [listing 2 of 2 here]
Activity (HepG2 [23]): Active
inhibition (Homo sapiens): 10.9%
Activity (Bos taurus): inactive
Activity (HepG2 [24]): Active
inhibition [25]: inactive
Activity [26]: Dose-dependent effect
Activity (HepG2 [27]): Active
Activity (HepG2 [28]): Dose-dependent effect
